# Results pooled from the literature.
# Each line is one published result; the experiments were not run side by side.
# Target: STE20-like serine/threonine-protein kinase (SLK, Homo sapiens, UniProt Q9H2G2)
Structure (SMILES),observed,technique,concentration,remaining binding [%]
O=C(NCCCN1CCOCC1)c1ccc(Nc2ncc(Cl)c(-c3ccc(Cl)s3)n2)cc1,binding,competition with immobilised ligand,1 µM,8
O=C(NCC1CCOCC1)c1n[nH]cc1NC(=O)c1c(F)cccc1F,binding,competition with immobilised ligand,1 µM,99
C[C@@H]1CCN(c2nccc(-c3cnn4ncccc34)n2)C1,binding,,1 µM,87
O=C(c1ccc(Nc2nccc(-c3cc4ccccc4s3)n2)cc1)N1CCC(N2CCCC2)CC1,binding,competition with immobilised ligand,1 µM,13
CCOC(=O)c1cc2cc(-c3cc(C(=O)NCc4ccc(C(=O)O)cc4)nn3C)ccc2[nH]1,cell-free assay,competition with immobilised ligand,0.1 µM,98
C=CC(=O)N1CCC(C(=O)NCC(=O)N2CCN(c3nc(-c4cnc(N)nc4C(F)F)nc(N4CCOCC4)n3)CC2)CC1,binding,competition with immobilised ligand,1 µM,80
C[C@@]1(Cc2ccc(C#N)cc2)C(=O)N(c2cc(Cl)cc(Cl)c2)c2ncc(C(=O)NC3(c4nc(C5CCC5)no4)CC3)n21,cell-free assay,competition with immobilised ligand,1 µM,100
C[C@@H](c1ccc(-n2cnc3c(N)ncnc32)cc1)N1CCc2nn(C)c(Cc3ccccc3)c2C1=O,binding,competition with immobilised ligand,0.1 µM,100
Cc1cnc(Nc2ccc(C(=O)N3CCC(N4CCCC4)CC3)cc2)nc1-c1cc2ccccc2s1,binding,competition with immobilised ligand,1 µM,0.4
CN(CCCC(F)(F)F)c1nccc(-c2cnn3ncccc23)n1,binding,,1 µM,85
Nc1ncc2c(n1)-c1c([nH]c3ccc(C#CC4CC4)cc13)CCCC2,binding,competition with immobilised ligand,1 µM,100
O=C(O)[C@H]1[C@H](Cn2nnc3ccccc3c2=O)CC[C@@H]1C(=O)c1ccc(OCCC2CCOCC2)cc1,cell-free assay,competition with immobilised ligand,1 µM,96
CCN1CCN(Cc2ccc(C(=O)Nc3ccc(C)c(Oc4ccc5c(c4)CC(=O)N5)c3)cc2C(F)(F)F)CC1,binding,competition with immobilised ligand,1 µM,76
COc1ccnn2ncc(-c3ccnc(N(C)C)n3)c12,binding,,1 µM,86
O=C(NS(=O)(=O)c1ccc(NCC2CCOCC2)c([N+](=O)[O-])c1)c1ccc(N2CCN(Cc3ccc(C(F)(F)F)cc3-c3ccc(Cl)cc3)CC2)cc1Oc1cnc2[nH]ccc2c1,cell-free assay,competition with immobilised ligand,1 µM,100
CN(C)c1nccc(-c2cnn3ncccc23)n1,binding,,1 µM,100
CN([C@@H]1CCc2c(CC(=O)O)c3cc(S(C)(=O)=O)ccc3n2C1)S(=O)(=O)c1ccc(F)cc1,cell-free assay,competition with immobilised ligand,1 µM,100
N[C@H]1CCN(c2nccc(-c3cnn4ncccc34)n2)C1,binding,,1 µM,86
COc1cnc(Nc2cccc(S(N)(=O)=O)c2)nc1N1CCN(c2ccccc2)C(=O)C1,binding,competition with immobilised ligand,1 µM,100
CC1CCCN1c1nccc(-c2cnn3ncccc23)n1 (stereo not drawn),binding,,1 µM,100
C[C@@H]1CN(c2cc(-c3n[nH]c4ccc(OC5(C)CC5)cc34)ncn2)C[C@H](C)O1,cell-free assay,competition with immobilised ligand,0.1 µM,98
